From ChEMBL document CHEMBL3352164, “Discovery of N-(2,4-di-tert-butyl-5-hydroxyphenyl)-4-oxo-1,4-dihydroquinoline-3-carboxamide (VX-770, ivacaftor), a potent and orally bioavailable CFTR potentiator” (J Med Chem, 2014) come the findings set out here.

SMILES strings stand for the structures.

The target in data set [1] is Cystic fibrosis transmembrane conductance regulator (Homo sapiens, UniProt P13569, F508DEL). The data set can be described thus: Potentiation of human CFTR F508del mutant expressed in mouse NIH-3T3 cells after 30 mins by fluorescent voltage sensing optical assay. Type of data set: cell-based, NIH3T3. Summed up: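 NIH-3T3 fibroblasts stably expressing human F508del-CFTR were held 16–24 h at 27 °C to correct misfolding. Cells were washed in NaCl/HEPES bath, pH 7.4, then loaded with voltage-sensing dyes plus compound for 30 min at room temperature. Cl−-free bath with forskolin was added once, and membrane potential change was read by fluorescence. EC50 is mean ± SD of at least three determinations.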
Sequence of Cystic fibrosis transmembrane conductance regulator (P13569 as listed by the source): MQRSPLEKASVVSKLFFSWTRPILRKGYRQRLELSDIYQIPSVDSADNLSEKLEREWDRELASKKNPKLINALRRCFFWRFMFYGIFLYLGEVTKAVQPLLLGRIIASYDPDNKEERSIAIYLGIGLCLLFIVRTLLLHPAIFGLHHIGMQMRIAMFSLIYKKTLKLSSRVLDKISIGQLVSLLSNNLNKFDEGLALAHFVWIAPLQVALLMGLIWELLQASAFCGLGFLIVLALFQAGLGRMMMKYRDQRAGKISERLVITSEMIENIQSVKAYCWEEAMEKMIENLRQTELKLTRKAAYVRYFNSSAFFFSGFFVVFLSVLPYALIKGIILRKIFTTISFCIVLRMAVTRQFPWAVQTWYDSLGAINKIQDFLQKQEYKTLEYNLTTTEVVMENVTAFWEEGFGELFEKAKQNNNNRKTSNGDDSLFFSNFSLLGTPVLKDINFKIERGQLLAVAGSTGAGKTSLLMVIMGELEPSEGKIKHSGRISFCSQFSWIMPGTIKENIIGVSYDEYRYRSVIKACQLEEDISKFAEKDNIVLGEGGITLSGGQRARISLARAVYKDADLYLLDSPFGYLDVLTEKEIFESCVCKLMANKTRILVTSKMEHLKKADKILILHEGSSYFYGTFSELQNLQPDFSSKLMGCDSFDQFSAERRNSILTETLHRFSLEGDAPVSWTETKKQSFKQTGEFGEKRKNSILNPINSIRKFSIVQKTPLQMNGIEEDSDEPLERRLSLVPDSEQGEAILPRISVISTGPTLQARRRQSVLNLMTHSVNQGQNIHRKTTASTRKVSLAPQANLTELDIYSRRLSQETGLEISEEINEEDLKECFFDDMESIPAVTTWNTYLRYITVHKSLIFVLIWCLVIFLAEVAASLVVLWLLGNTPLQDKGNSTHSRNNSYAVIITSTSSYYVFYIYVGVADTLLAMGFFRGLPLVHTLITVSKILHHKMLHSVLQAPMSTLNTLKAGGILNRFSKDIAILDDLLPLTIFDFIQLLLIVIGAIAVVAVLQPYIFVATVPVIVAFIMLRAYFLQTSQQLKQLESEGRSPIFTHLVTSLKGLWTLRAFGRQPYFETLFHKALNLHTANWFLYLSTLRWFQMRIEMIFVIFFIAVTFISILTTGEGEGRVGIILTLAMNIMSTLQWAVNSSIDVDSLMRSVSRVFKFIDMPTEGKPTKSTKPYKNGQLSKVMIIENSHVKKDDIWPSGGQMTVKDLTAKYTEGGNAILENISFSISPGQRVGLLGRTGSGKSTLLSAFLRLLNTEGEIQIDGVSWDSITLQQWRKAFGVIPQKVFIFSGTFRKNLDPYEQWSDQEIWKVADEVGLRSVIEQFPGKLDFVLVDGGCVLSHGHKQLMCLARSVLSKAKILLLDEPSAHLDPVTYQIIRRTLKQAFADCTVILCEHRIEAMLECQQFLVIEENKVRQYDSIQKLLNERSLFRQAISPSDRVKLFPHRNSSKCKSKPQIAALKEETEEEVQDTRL

Data set [2] relates to Cystic fibrosis transmembrane conductance regulator (Homo sapiens), P13569 [F508del]. The data set can be described thus: Potentiation of human CFTR F508del mutant expressed in mouse NIH-3T3 cells at 30 uM after 30 mins by fluorescent voltage sensing optical assay relative to VRT-532. Type of data set: cell-based. The note with it: NIH3T3. Summed up: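 Same F508del-CFTR NIH-3T3 membrane-potential assay: 27 °C correction for 16–24 h, dye plus compound for 30 min at room temperature, then forskolin in Cl−-free bath. Compounds below 50% activity at 30 μM were not titrated. Their response at 30 μM is given as % of VRT-532.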
Sequence of Cystic fibrosis transmembrane conductance regulator (Homo sapiens), P13569 [F508del] (P13569 as listed by the source): as above

The nature of data set [3]: Half life in mouse at 3 mg/kg, iv. Type of data set: ADME, organism-based. Set-up: dose 3 mg/kg, route intravenous. The note with it: in vivo. Summed up: (§1)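 Animals (n = 3/group; male mouse, Sprague-Dawley rat, beagle dog, cynomolgus monkey) got a single iv dose in dimethyl isosorbide/ethanol/PEG400/D5W (10%/15%/35%/40%) at 1 mL/kg. Heparinized blood was drawn via an indwelling carotid cannula from predose to 48 h. Plasma was assayed by LC/MS/MS (LLOQ 1 ng/mL, linear 1–2500 ng/mL). Parameters came from noncompartmental analysis of mean profiles using measured doses.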

Data set [4] is described as follows: Half life in beagle dog at 0.9 mg/kg, iv. The settings on record: in vivo. Also on record: dose 0.9 mg/kg, route intravenous. It counts as ADME, organism-based, Canis lupus familiaris. Summed up: as §1
The next data set deals with Cytochrome P450 2E1 (Homo sapiens, UniProt P05181). The data set can be described thus: Inhibition of CYP2E1 (unknown origin). It counts as ADME.
Sequence of Cytochrome P450 2E1 (P05181 whole entry): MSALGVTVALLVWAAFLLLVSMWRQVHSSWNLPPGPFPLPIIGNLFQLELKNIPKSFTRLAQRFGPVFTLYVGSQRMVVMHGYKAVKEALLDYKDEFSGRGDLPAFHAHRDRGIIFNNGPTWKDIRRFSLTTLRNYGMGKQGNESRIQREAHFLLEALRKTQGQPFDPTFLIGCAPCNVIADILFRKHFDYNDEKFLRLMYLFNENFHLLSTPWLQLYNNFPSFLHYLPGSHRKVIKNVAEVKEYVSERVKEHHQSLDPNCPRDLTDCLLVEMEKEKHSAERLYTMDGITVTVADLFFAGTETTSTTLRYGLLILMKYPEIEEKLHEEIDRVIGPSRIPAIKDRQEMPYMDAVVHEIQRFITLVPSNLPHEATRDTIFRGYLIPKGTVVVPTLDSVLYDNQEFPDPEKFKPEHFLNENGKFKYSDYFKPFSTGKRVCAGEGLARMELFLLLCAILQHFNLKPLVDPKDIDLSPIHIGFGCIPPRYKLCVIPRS
Data set [5] in a line: Volume of distribution at steady state in Cynomolgus monkey at 0.8 mg/kg, iv. It counts as ADME, organism-based, Macaca fascicularis. Also on record: dose 0.8 mg/kg, route intravenous. The note with it: in vivo, read-out: Vdss. Summed up:
as §1

Data set [6] can be described thus: Volume of distribution at steady state in beagle dog at 0.9 mg/kg, iv. Type of data set: ADME, organism-based, Canis lupus familiaris. Set-up: dose 0.9 mg/kg, route intravenous. The settings on record: in vivo, read-out: Vdss. Summed up: as §1
Data set [7] in a line: Clearance in Cynomolgus monkey at 0.8 mg/kg, iv. The note with it: in vivo. Type of data set: ADME, organism-based, Macaca fascicularis. Set-up: dose 0.8 mg/kg, route intravenous. Summed up: as §1
Data set [8] has as its system Canis familiaris. The data set can be described thus: AUC (0 to infinity) in beagle dog at 3.8 mg/kg, po. The settings on record: in vivo.
Data set [9] in a line: Clearance in mouse at 3 mg/kg, iv. Type of data set: ADME, organism-based. Set-up: dose 3 mg/kg, route intravenous. The settings on record: in vivo. Summed up: as §1
Data set [10] is described as follows: Half life in Cynomolgus monkey at 0.8 mg/kg, iv. Type of data set: ADME, organism-based, Macaca fascicularis. Also on record: dose 0.8 mg/kg, route intravenous. The note with it: in vivo. Summed up: as §1
Data set [11] is described as follows: Volume of distribution at steady state in mouse at 3 mg/kg, iv. It counts as ADME, organism-based. Set-up: dose 3 mg/kg, route intravenous. The note with it: in vivo, read-out: Vdss. Summed up: as §1
Data set [12] in a line: AUC (0 to infinity) in Sprague-Dawley rat at 3 mg/kg, po. Type of data set: ADME, organism-based. Also on record: time infinity, dose 3 mg/kg, route oral. The settings on record: plasma. Summed up: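 Single oral dose, n = 3/group. Heparinized carotid-cannula blood was sampled at predose, 0.25, 0.5, 1, 1.5, 2, 4, 8, 12 and 24 h. Plasma levels were measured by LC/MS/MS (LLOQ 1 ng/mL). AUC and bioavailability were derived by noncompartmental analysis of mean concentration–time profiles against the iv arm.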

The subject of data set [13] is Canis familiaris. The data set can be described thus: Oral bioavailability in beagle dog at 3.8 mg/kg. The settings on record: in vivo.
Data set [14] can be described thus: Clearance in Sprague-Dawley rat at 2.45 mg/kg, iv. It counts as ADME, organism-based. The settings on record: in vivo. Also on record: dose 2.45 mg/kg, route intravenous. Summed up:
as §1

Data set [15] is described as follows: AUC (0 to infinity) in Sprague-Dawley rat at 2.45 mg/kg, iv. It counts as ADME, organism-based. Set-up: time infinity, dose 2.45 mg/kg, route intravenous. The note with it: plasma. Summed up: (§2)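 Male Sprague−Dawley rats, n = 3/group, single iv dose in dimethyl isosorbide/ethanol/PEG400/D5W (10%/15%/35%/40%) at 1 mL/kg. Carotid cannula blood at predose, 5, 15, 30, 45 min and 1, 2, 4, 6, 8, 12, 24, 36, 48 h. Plasma levels by LC/MS/MS (LLOQ 1 ng/mL, linear 1–2500 ng/mL). Noncompartmental analysis of mean profiles using measured doses.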

A short description of data set [16]: Volume of distribution at steady state in Sprague-Dawley rat at 2.45 mg/kg, iv. The settings on record: in vivo, read-out: Vdss. Also on record: dose 2.45 mg/kg, route intravenous. Type of data set: ADME, organism-based. Summed up: as §1
Data set [17] in a line: Half life in Sprague-Dawley rat at 2.45 mg/kg, iv. Also on record: dose 2.45 mg/kg, route intravenous. It counts as ADME, organism-based. The settings on record: in vivo. Summed up: as §1
The nature of data set [18]: AUC (0 to infinity) in Sprague-Dawley rat at 1.29 mg/kg, iv. Type of data set: ADME, organism-based. Set-up: dose 1.29 mg/kg, route intravenous, time infinity. The note with it: plasma. Summed up:
as §2

Data set [19] in a line: Volume of distribution at steady state in Sprague-Dawley rat at 1.29 mg/kg, iv. Also on record: dose 1.29 mg/kg, route intravenous. Type of data set: ADME, organism-based. The note with it: in vivo, read-out: Vdss. Summed up:
as §1

Data set [20] can be described thus: Clearance in Sprague-Dawley rat at 1.29 mg/kg, iv. Set-up: dose 1.29 mg/kg, route intravenous. It counts as ADME, organism-based. The note with it: in vivo. Summed up: as §1
The nature of data set [21]: Half life in Sprague-Dawley rat at 1.29 mg/kg, iv. The note with it: in vivo. It counts as ADME, organism-based. Set-up: dose 1.29 mg/kg, route intravenous. Summed up:
as §1

On to `Nc1cccc(NC(=O)c2c[nH]c3ccccc3c2=O)c1`, for which, in [1], the EC50 worked out at 6900 nM.

As to `CCc1c[nH]c2cc(NC(=O)c3c[nH]c4ccccc4c3=O)ccc12`, in data set [1], the EC50 turned out to be 100 nM.

For `O=C(Nc1cnc2ccccc2c1O)c1ccc2cc[nH]c2c1`, the Activity in data set [2] turned out to be 8%.

As for `Cn1cc(C(=O)N(Cc2ccccc2)Cc2ccccc2)c(=O)c2ccccc21`, in [2], the Activity was determined as 37%.

In the case of `O=C(Nc1ccc2cn[nH]c2c1)c1c[nH]c2ccccc2c1=O`, the concentration giving a half-maximal response (EC50) in data set [1] was 5600 nM.

As for `O=C(Nc1ccc2ccccc2c1)c1c[nH]c2ccccc2c1=O`, in data set [1], the EC50 came to 800 nM.

With `O=C(Nc1ccc2[nH]ccc2c1)c1c[nH]c2ccccc2c1=O`, the EC50 in data set [1] is 6100 nM.

Turning to `O=C(c1cnccc1O)N(Cc1ccccc1)Cc1ccccc1`, the Activity in data set [2] amounted to 2%.

As for `CC(C)(C)c1cc(C(C)(C)C)c(NC(=O)c2c[nH]c3ccccc3c2=O)cc1O` [IVACAFTOR], the half-life in data set [3] is 78 min; in [4] it was 780 min; in [10], 402 min. In addition, on Cytochrome P450 2E1, the IC50 is > 20 µM. Moreover, the Vd turned out to be 2.2 L/kg in [5], 0.7 L/kg in [6] and 2.8 L/kg in data set [11]. The clearance stood at 7.4 mL/min/kg in data set [7] and 20 mL/min/kg in data set [9]. In the data set on Canis familiaris [8], this compound gave an AUC of 13.5 µg·h/mL. Besides, in [12], the AUC(0-inf) is 4800 ng·h/mL. Besides, the EC50 in data set [1] came to 3 nM. Also, in the data set with Canis familiaris [13], the F came to 43%.

For the compound `O=c1c(CNc2ccc3cc[nH]c3c2)c[nH]c2ccccc12`, the Activity in [2] is 1%.

For `Cc1ccc(NC(=O)c2c[nH]c3ccccc3c2=O)cc1N`, in data set [1], the EC50 came out at 6000 nM.

In data set [14], `CC(C)(C)c1c[nH]c2cc(NC(=O)c3c[nH]c4ccccc4c3=O)ccc12` returned a clearance of 60.7 mL/min/kg. Also, the total exposure AUC(0-inf) in data set [15] turned out to be 700 ng·h/mL. In addition, in [16], the Vd was 4.4 L/kg. Also, the EC50 in data set [1] was 9 nM. The half-life in data set [17] was 78 min.

In the case of `O=c1c(S(=O)(=O)Nc2ccc3cc[nH]c3c2)c[nH]c2ccccc12`, the Activity in [2] turned out to be 1%.

Regarding `CC(C)c1ccccc1NC(=O)c1c[nH]c2ccccc2c1=O`, the EC50 in data set [1] is 200 nM.

`N#CCc1ccccc1NC(=O)c1c[nH]c2ccccc2c1=O`: in [1], the EC50 is 8500 nM.

Regarding `CCc1ccccc1NC(=O)c1c[nH]c2ccccc2c1=O`, the half-maximal effective concentration (EC50) in [1] was determined as 200 nM.

Consider `CC(C)(C)c1cc(C(F)(F)F)c(NC(=O)c2c[nH]c3ccccc3c2=O)cc1O`, for which the EC50 in data set [1] worked out at 3 nM.

As for `CC(C)(C)c1ccc(NC(=O)c2c[nH]c3ccccc3c2=O)cc1O`, the AUC(0-inf) in [18] amounted to 260 ng·h/mL. In data set [19], the Vd was determined as 2.9 L/kg. Further, the clearance in [20] stood at 85.6 mL/min/kg. In data set [1], the EC50 is 3 nM. In [21], the half-life was 42 min.

As for `CC(C)(C)c1ccc(NC(=O)c2c[nH]c3ccccc3c2=O)cc1CN`, in data set [2], the Activity came out at 20%.

With `COC(=O)Nc1cc(NC(=O)c2c[nH]c3ccccc3c2=O)ccc1C(C)(C)C`, the EC50 in data set [1] came to 3500 nM.

Regarding `CC(C)(C)c1ccc(NC(=O)c2c[nH]c3ccccc3c2=O)cc1S(N)(=O)=O`, the EC50 in data set [1] amounted to 5100 nM.

For `CC(C)(C)c1ccc(NC(=O)c2c[nH]c3ccccc3c2=O)cc1C(=O)O`, the Activity in data set [2] came to 13%.

Turning to `CC(C)(C)c1ccc(NC(=O)c2c[nH]c3ccccc3c2=O)cc1CO`, the EC50 in data set [1] is 100 nM.

`CC(=O)Nc1cc(NC(=O)c2c[nH]c3ccccc3c2=O)ccc1C(C)(C)C`: the Activity in [2] was 24%.

As usually defined, the EC50 is the midpoint of the concentration-response curve. The half-life is the time needed for the level to fall by half in the phase considered. As usually defined, the IC50 is the midpoint of a concentration-inhibition curve. For orientation: clearance means the volume of plasma or blood freed of the substance per unit of time. What is called AUC is the area under the concentration-time curve, a measure of exposure. Broadly, the AUC(0-inf) is total exposure, with the tail of the curve extrapolated.
